The source of these data is ChEMBL document CHEMBL1148395, “Synthesis, biological properties, and molecular modeling investigations of novel 3,4-diarylpyrazolines as potent and selective CB(1) cannabinoid receptor antagonists” (J Med Chem, 2004).

Data set [1] addresses T1, Cannabinoid receptor 1 (Homo sapiens, UniProt P21554). The data set is described as follows: Antagonistic activity towards cannabinoid receptor 1 expressed as [3H]Arachidonic acid release in CHO cells. It counts as functional, cell-based. The note with it: read-out: pA2 (converted).
Data set [2] addresses T1, Cannabinoid receptor 1. The data set is described as follows: biochemical. The format is cell-based, CHO.
Another data set has as its target Cannabinoid receptor 2 (Homo sapiens, UniProt P34972). As to the kind of experiment: Affinity to displace CP-55940 binding from Cannabinoid receptor 2 of human expressed in CHO cells. It counts as cell-based. In a few lines:
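Bound and free ligand separated by glass-fibre filtration, filter radioactivity counted by liquid scintillation. IC50 values from at least two independent measurements combined and converted to Ki by Cheng-Prusoff.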

For data set [3], the target named is Cannabinoid receptor 1 (Rattus norvegicus) (UniProt P20272). As to the kind of experiment: In vivo effective dose to antagonise cannabinoid receptor 1 agonist (CP-55940) induced hypotension in rat upon peroral administration. It counts as functional, organism-based.
Chain of Cannabinoid receptor 1 (Rattus norvegicus) (P20272 whole entry): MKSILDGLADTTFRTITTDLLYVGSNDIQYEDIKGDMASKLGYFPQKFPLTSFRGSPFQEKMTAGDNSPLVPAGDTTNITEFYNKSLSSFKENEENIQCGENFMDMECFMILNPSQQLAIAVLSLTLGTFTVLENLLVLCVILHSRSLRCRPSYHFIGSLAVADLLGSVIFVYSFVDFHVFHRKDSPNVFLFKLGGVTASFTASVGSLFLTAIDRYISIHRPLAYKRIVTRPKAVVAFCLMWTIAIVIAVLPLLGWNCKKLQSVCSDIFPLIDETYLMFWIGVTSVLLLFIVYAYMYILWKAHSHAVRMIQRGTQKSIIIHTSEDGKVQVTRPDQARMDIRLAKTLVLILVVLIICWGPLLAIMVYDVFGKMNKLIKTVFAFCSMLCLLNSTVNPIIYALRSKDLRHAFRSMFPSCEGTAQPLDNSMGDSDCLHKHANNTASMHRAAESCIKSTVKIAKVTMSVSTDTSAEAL
For data set [4], the target named is Cannabinoid receptor 1 (Mus musculus) (UniProt P47746). As to the kind of experiment: In vivo least effective dose required to antagonise cannabinoid receptor 1 agonist (WIN-55212) induced hypothermia in mouse upon peroral administration.
Chain of Cannabinoid receptor 1 (Mus musculus) (P47746 whole entry, looked up): as the sequence (P20272 whole entry) above, with E95D counted along it
A short description of data set [5]: Mean percentage of compound transport through P-glycoprotein; expressed as p-glycoprotein affinity. It counts as ADME. In a few lines:
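Human MDR1 P-glycoprotein transport across a monolayer of PK1 LLC MDR cells; compound added at 1 µg/mL to one side. Bottom-to-top and top-to-bottom transport measured; Pgp factor taken as the ratio of bottom-to-top to top-to-bottom transport, given as mean percentage of compound transported.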

Data set [6] in a line: Mean percentage of compound transport through membrane; expressed as membrane transport. The format is ADME. In a few lines: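 Transport across a PK1 LLC MDR (human MDR1) cell monolayer with compound at 1 µg/mL added to one side. Membrane passage taken as the mean percentage of compound moved bottom-to-top and top-to-bottom at 3 h after addition.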
Data set [7] is described as follows: Partition coefficient (logP). It counts as physicochemical. Particulars: octanol/water. In a few lines:
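n-Octanol/water partition measured by RP-HPLC following an OECD method. Mobile phase buffered at pH > 11 on an aluminum-based octadecyl stationary phase.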

Where only a bound is given, the exact number is not on record here.

Chain of Cannabinoid receptor 2 (P34972 whole entry): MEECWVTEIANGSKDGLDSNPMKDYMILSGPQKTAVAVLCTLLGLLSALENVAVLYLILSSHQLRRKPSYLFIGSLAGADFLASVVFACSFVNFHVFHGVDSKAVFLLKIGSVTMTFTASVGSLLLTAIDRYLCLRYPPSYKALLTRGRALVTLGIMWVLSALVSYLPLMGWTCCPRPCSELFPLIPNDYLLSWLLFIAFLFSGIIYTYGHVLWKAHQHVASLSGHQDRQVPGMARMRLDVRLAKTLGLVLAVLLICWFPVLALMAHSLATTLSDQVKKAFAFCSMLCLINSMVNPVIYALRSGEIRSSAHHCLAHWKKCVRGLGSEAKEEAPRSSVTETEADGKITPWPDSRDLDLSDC
T1 sequence (P21554 whole entry): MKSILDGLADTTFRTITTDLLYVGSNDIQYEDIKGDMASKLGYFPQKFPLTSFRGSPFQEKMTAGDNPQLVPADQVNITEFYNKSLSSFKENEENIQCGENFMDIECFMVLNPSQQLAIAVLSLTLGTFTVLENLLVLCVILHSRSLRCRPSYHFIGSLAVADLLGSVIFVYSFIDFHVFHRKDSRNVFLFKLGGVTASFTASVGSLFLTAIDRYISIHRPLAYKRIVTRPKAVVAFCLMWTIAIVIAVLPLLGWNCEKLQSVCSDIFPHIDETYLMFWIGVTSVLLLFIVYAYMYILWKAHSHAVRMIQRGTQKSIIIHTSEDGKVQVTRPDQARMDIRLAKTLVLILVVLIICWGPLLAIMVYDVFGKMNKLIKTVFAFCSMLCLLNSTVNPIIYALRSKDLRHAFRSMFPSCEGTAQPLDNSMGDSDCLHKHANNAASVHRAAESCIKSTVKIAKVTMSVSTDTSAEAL

As a reminder, the Ki is a dissociation constant, usually derived from enzyme kinetics or from competition with a known ligand. In the case of `C/N=C(\NS(=O)(=O)c1ccc2ccccc2c1)N1CC(c2ccccc2)C(c2ccc(Cl)cc2)=N1` (centres undefined), at Cannabinoid receptor 1 [1], the Kb is 3.16 nM. At Cannabinoid receptor 1 [2], this molecule gave a Ki of 21.8 nM.

As for `CN(C)/C(=N\S(=O)(=O)c1ccc(F)cc1)N1CC(c2ccccc2)C(c2ccc(Cl)cc2)=N1` (centres undefined), the inhibitory constant (Ki) at Cannabinoid receptor 2 and at Cannabinoid receptor 1 [2] was above 1000 nM throughout. Also, on Cannabinoid receptor 1 [1], the Kb was above 31.6 nM.

`C/N=C(\NS(=O)(=O)c1ccccc1)N1CC(c2ccccc2)C(c2ccc(Cl)cc2)=N1` (centres undefined): the Kb at Cannabinoid receptor 1 [1] is 31.6 nM. This molecule also yielded an inhibitory constant (Ki) at Cannabinoid receptor 1 [2] of 170 nM.

By ED50 is commonly meant the dose that gives a 50% effect, or the effect in half of the subjects. Low readings indicate greater potency, high ones weaker potency. Consider `C/N=C(\NS(=O)(=O)c1ccc(Cl)cc1)N1C[C@@H](c2ccccc2)C(c2ccc(Cl)cc2)=N1`, for which the ED50 in data set [3] was above 30 mg/kg.

As to `CNC(=NS(=O)(=O)c1cccc(Cl)c1)N1CC(c2ccccc2)C(c2ccc(Cl)cc2)=N1` (centres undefined), the values for the Ki at Cannabinoid receptor 2 and on Cannabinoid receptor 1 [2] were above 1000 nM and 13.9 nM, respectively. Further, at Cannabinoid receptor 1 [1], the Kb is 2.51 nM.

`N=C(NS(=O)(=O)c1ccc(Cl)cc1)N1CC(c2ccccc2)C(c2ccc(Cl)cc2)=N1` (centres undefined) gave a median effective dose (ED50) in data set [3] above 30 mg/kg. Moreover, the LED in data set [4] was above 30 mg/kg.

The molecule `C/N=C(\NS(=O)(=O)c1ccc(C(F)(F)F)cc1)N1CC(c2ccccc2)C(c2ccc(Cl)cc2)=N1` (centres undefined) had an ED50 in data set [3] of 8.9 mg/kg. In data set [4], this molecule came in with an LED of 3 mg/kg.

Consider `CNC(=NS(=O)(=O)c1ccc(C(F)(F)F)cc1)N1CC(c2ccccc2)C(c2ccc(Cl)cc2)=N1` (centres undefined), for which the Ki on Cannabinoid receptor 2 was above 1000 nM; on Cannabinoid receptor 1 [2], 221 nM. Besides, the Kb at Cannabinoid receptor 1 [1] is 0.501 nM.

Consider `CN=C(NS(=O)(=O)c1ccc(C(F)(F)F)cc1)N1C[C@@H](c2ccccc2)C(c2ccc(Cl)cc2)=N1`, for which the Ki on Cannabinoid receptor 2 is above 1000 nM; on Cannabinoid receptor 1 [2] it was 293 nM. For the same molecule, the Kb on Cannabinoid receptor 1 [1] is 31.6 nM.

Regarding `Cc1ccc(S(=O)(=O)NC(=N)N2CC(c3ccccc3)C(c3ccc(Cl)cc3)=N2)cc1` (centres undefined), the Ki at Cannabinoid receptor 2 was above 1000 nM; at Cannabinoid receptor 1 [2], 197 nM. Further, in data set [3], the 50% effective dose (ED50) was above 30 mg/kg. For the same molecule, at Cannabinoid receptor 1 [1], the Kb was 3.98 nM. For the same molecule, the LED in data set [4] was above 30 mg/kg.

Take `CN=C(NS(=O)(=O)c1ccc(Cl)cc1)N1CC(c2ccc(F)cc2)C(c2ccc(Cl)cc2)=N1` (centres undefined): on Cannabinoid receptor 1 [2], the affinity, expressed as Ki, was 584 nM.

Turning to `C/N=C(\NS(=O)(=O)c1ccc(C)cc1)N1CC(c2ccccc2)C(c2ccc(Cl)cc2)=N1` (centres undefined), on Cannabinoid receptor 1 [1], the Kb is 2.51 nM.

As for `C/N=C(\NS(=O)(=O)c1ccccc1Cl)N1CC(c2ccccc2)C(c2ccc(Cl)cc2)=N1` (centres undefined), the inhibitory constant (Ki) on Cannabinoid receptor 2 was above 1000 nM; on Cannabinoid receptor 1 [2] it was 75.4 nM. For the same molecule, on Cannabinoid receptor 1 [1], the Kb is 5.01 nM.

In data set [3], `CN/C(=N\S(=O)(=O)c1ccc(Cl)cc1)N1C[C@H](c2ccccc2)C(c2ccc(Cl)cc2)=N1` returned an ED50 of 5.5 mg/kg.

For the molecule `C/N=C(\NS(=O)(=O)c1ccc(Cl)cc1)N1CC(c2ccccc2)C(c2ccc(F)cc2)=N1` (centres undefined), the Kb at Cannabinoid receptor 1 [1] was 25.1 nM. The molecule also registered a Ki at Cannabinoid receptor 1 [2] of 214 nM.

As to `Cc1cc(C)c(S(=O)(=O)NC(=N)N2CC(c3ccccc3)C(c3ccc(Cl)cc3)=N2)c(C)c1` (centres undefined), the inhibitory constant (Ki) on Cannabinoid receptor 2 was above 1000 nM; at Cannabinoid receptor 1 [2], 24.2 nM. Also, the Kb at Cannabinoid receptor 1 [1] was 0.398 nM.

Take `CN=C(NS(=O)(=O)c1ccc(OC)cc1)N1CC(c2ccccc2)C(c2ccc(Cl)cc2)=N1` (centres undefined): the Kb on Cannabinoid receptor 1 [1] was 10 nM. The affinity on Cannabinoid receptor 1 [2] corresponds to a Ki of 22.9 nM.

In the case of `C/N=C(\NS(=O)(=O)c1c(C)cc(C)cc1C)N1CC(c2ccccc2)C(c2ccc(Cl)cc2)=N1` (centres undefined), at Cannabinoid receptor 1 [1], the Kb was 0.398 nM. This molecule also returned a Ki at Cannabinoid receptor 1 [2] of 54.2 nM.

Consider `C/N=C(\NS(=O)(=O)c1cccc(C(F)(F)F)c1)N1CC(c2ccccc2)C(c2ccc(Cl)cc2)=N1` (centres undefined), for which the inhibition constant (Ki) is above 1000 nM at Cannabinoid receptor 2 and 36.5 nM on Cannabinoid receptor 1 [2]. Further, the Kb at Cannabinoid receptor 1 [1] was 0.794 nM.

Take `C/N=C(\NS(=O)(=O)c1ccc(F)cc1)N1CC(c2ccccc2)C(c2ccc(Cl)cc2)=N1` (centres undefined): the Ki at Cannabinoid receptor 2 is above 1000 nM; at Cannabinoid receptor 1 [2], 338 nM. Besides, the Kb at Cannabinoid receptor 1 [1] is 3.16 nM.

`C/N=C(\NS(=O)(=O)c1ccc(C(F)(F)F)cc1)N1C[C@@H](c2ccccc2)C(c2ccc(Cl)cc2)=N1` came in with an ED50 in data set [3] above 30 mg/kg. In addition, in data set [4], the LED was above 30 mg/kg.

`O=C(NS(=O)(=O)c1ccc(Cl)cc1)N1CC(c2ccccc2)C(c2ccc(Cl)cc2)=N1` (centres undefined) yielded an inhibition constant (Ki) on Cannabinoid receptor 1 [2] above 1000 nM.

A word on the logP: it is a log measure of how a compound divides between an organic and an aqueous phase. Consider `CN(C)/C(=N\S(=O)(=O)c1ccc(Cl)cc1)N1CC(c2ccccc2)C(c2ccc(Cl)cc2)=N1` (centres undefined), for which the Activity in data set [5] is given as 1.4; in data set [6], 15.2. Also, the Ki on Cannabinoid receptor 2 is above 1000 nM; at Cannabinoid receptor 1 [2], 280 nM. In data set [3], this molecule had an ED50 above 30 mg/kg. At Cannabinoid receptor 1 [1], the Kb was 3.16 nM. Further, the logP in data set [7] was determined as 4.8.

Regarding `COc1ccc(S(=O)(=O)NC(=N)N2CC(c3ccccc3)C(c3ccc(Cl)cc3)=N2)cc1` (centres undefined), the Ki at Cannabinoid receptor 2 is above 1000 nM; at Cannabinoid receptor 1 [2], 196 nM. Further, the Kb at Cannabinoid receptor 1 [1] is 5.01 nM.

For the molecule `CS/C(=N\S(=O)(=O)c1ccc(C(F)(F)F)cc1)N1CC(c2ccccc2)C(c2ccc(Cl)cc2)=N1` (centres undefined), the Ki at Cannabinoid receptor 2 is above 1000 nM; on Cannabinoid receptor 1 [2], 16.6 nM. In addition, at Cannabinoid receptor 1 [1], the Kb was 0.2 nM.

`CN/C(=N/S(=O)(=O)c1ccc(C(F)(F)F)cc1)N1C[C@H](c2ccccc2)C(c2ccc(Cl)cc2)=N1`: the Ki at Cannabinoid receptor 2 is 3510 nM; on Cannabinoid receptor 1 [2] it was 35.9 nM. The Kb at Cannabinoid receptor 1 [1] is 1 nM.

In data set [3], `C/N=C(\NS(=O)(=O)c1ccc(C(F)(F)F)cc1)N1C[C@H](c2ccccc2)C(c2ccc(Cl)cc2)=N1` yielded a median effective dose (ED50) of 2 mg/kg. The same molecule displayed an LED in data set [4] of 1 mg/kg.

Turning to `CN/C(=N\S(=O)(=O)c1ccc(Cl)cc1)N1CC(c2ccccc2)C(c2ccc(Cl)cc2)=N1` (centres undefined), in data set [3], the median effective dose (ED50) was 15 mg/kg.

Consider `C/N=C(\NC(=O)c1ccc(Cl)cc1)N1CC(c2ccccc2)C(c2ccc(Cl)cc2)=N1` (centres undefined), for which, at Cannabinoid receptor 1 [1], the Kb is 2 nM. In addition, affinity on Cannabinoid receptor 1 [2] was put at a Ki of 70.6 nM.

As for `CN=C(NS(=O)(=O)c1ccc(Cl)cc1)N1CC(c2ccc(Cl)cc2)C(c2ccc(Cl)cc2)=N1` (centres undefined), the affinity at Cannabinoid receptor 1 [2], expressed as Ki, was 255 nM. This counts as sub-micromolar.

As for `NC(=NS(=O)(=O)c1ccc(Cl)cc1)N1CC(c2ccccc2)C(c2ccc(Cl)cc2)=N1` (centres undefined), the results for the Activity in data set [5] and in data set [6] were 1.7 and 7, respectively. Also, the Ki at Cannabinoid receptor 2 was above 1000 nM; on Cannabinoid receptor 1 [2] it was 16.1 nM. Also, the Kb on Cannabinoid receptor 1 [1] is 0.316 nM. This molecule also yielded a log partition coefficient (logP) in data set [7] of 4.3.

In the case of `CN=C(NS(=O)(=O)c1ccc(Cl)cc1)N1C[C@H](c2ccccc2)C(c2ccc(Cl)cc2)=N1` [IBIPINABANT], the Activity in data set [5] was 1.4; in data set [6], 14.8. In addition, the logP in data set [7] was found to be 4.8.

For `N=C(NS(=O)(=O)c1ccc(F)cc1)N1CC(c2ccccc2)C(c2ccc(Cl)cc2)=N1` (centres undefined), the Ki at Cannabinoid receptor 2 is above 1000 nM; on Cannabinoid receptor 1 [2], 52.6 nM. On Cannabinoid receptor 1 [1], the Kb was 1 nM.
